# Laboratory results: ChEMBL document CHEMBL4038321, “Design, Synthesis, and Pharmacokinetics of a Bone-Targeting Dual-Action Prodrug for the Treatment of Osteoporosis” (J Med Chem, 2017)
# Tests used:
# [1] = Stability in rat plasma assessed as parent compound remaining at 100 uM measured after 1 hr by HPLC analysis (reference value: 49 to 86%); assay type: ADME, cell-free; details: read-out: Stability
# cathepsin K [2] = biological target: T1, cathepsin K (Homo sapiens, UniProt P43235); assay: Substrate activity at recombinant human cathepsin K expressed in Escherichia coli assessed as compound cleavage at 100 uM after 3 hrs by HPLC analysis; assay type: ADME; details: read-out: Drug degradation
# T1 sequence (P43235 whole entry): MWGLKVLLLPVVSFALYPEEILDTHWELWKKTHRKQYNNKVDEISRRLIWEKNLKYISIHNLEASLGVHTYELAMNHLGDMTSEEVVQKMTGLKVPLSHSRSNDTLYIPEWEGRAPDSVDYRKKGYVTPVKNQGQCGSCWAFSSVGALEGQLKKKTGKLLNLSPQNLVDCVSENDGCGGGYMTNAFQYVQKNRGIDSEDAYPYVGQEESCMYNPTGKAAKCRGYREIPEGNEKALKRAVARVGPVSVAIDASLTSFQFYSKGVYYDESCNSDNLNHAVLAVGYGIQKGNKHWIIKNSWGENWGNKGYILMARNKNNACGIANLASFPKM
# Method in brief: (§1)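 Human procathepsin K, recombinant from E. coli, was activated for 40 min at room temperature in 50 mM NaOAc-HOAc with 200 mM NaCl, pH 4.1. Final assay had 0.2 µM enzyme in 50 mM MES pH 5.5, 2 mM EDTA, 4 mM DTT and 0.15% chondroitin sulfate. Conjugates or the standard substrate Cbz-Leu-Arg-AMC were at 100 µM. Incubation was at 37 °C with HPLC at UV 240 nm; cleavage was taken from release of 4-aminobenzyl alcohol and its DTT adduct.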
# cathepsin K [3] = biological target: T2, cathepsin K (Rattus norvegicus, UniProt O35186); assay: Substrate activity at recombinant rat cathepsin K expressed in Escherichia coli assessed as compound cleavage at 100 uM after 1 hr by HPLC analysis; assay type: ADME; details: read-out: Drug degradation
# T2 sequence (O35186 whole entry): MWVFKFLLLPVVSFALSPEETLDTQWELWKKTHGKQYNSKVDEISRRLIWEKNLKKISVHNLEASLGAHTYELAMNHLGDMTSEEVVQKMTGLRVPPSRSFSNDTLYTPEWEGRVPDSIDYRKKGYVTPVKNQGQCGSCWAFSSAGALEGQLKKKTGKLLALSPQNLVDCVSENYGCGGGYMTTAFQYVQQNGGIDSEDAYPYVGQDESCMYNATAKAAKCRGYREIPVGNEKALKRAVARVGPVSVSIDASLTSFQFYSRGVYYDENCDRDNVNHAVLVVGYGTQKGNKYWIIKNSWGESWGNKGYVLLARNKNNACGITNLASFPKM
# Method in brief: (§2)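 Rat cathepsin K was recombinant, expressed in E. coli, and used at 0.2 µM final in 50 mM MES pH 5.5 with 2 mM EDTA, 4 mM DTT and 0.15% chondroitin sulfate. Conjugates or the standard substrate Cbz-Leu-Arg-AMC were at 100 µM and incubated at 37 °C. Aliquots were run by HPLC at UV 240 nm. Cleavage was calculated from the appearance of 4-aminobenzyl alcohol plus its DTT-trapped adduct.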
# [4] = Stability in rat serum assessed as parent compound remaining at 100 uM measured after 4 hrs by HPLC analysis (reference value: 93 to 97%); assay type: ADME, cell-free; details: read-out: Stability
# [5] = Stability in rat serum assessed as parent compound remaining at 100 uM measured after 2 hrs by HPLC analysis (reference value: 93 to 97%); assay type: ADME, cell-free; details: read-out: Stability
# cathepsin K [6] = biological target: T2, cathepsin K; assay: Substrate activity at recombinant rat cathepsin K expressed in Escherichia coli assessed as compound cleavage at 100 uM after 2 hrs by HPLC analysis; assay type: ADME; details: read-out: Drug degradation; method in brief: as §2
# [7] = Stability in rat serum assessed as parent compound remaining at 100 uM measured after 1 hr by HPLC analysis (reference value: 93 to 97%); assay type: ADME, cell-free; details: read-out: Stability
# cathepsin K [8] = biological target: T1, cathepsin K; assay: Substrate activity at recombinant human cathepsin K expressed in Escherichia coli assessed as compound cleavage at 100 uM after 1 hr by HPLC analysis; assay type: ADME; details: read-out: Drug degradation; method in brief: as §1
# [9] = Stability in rat serum assessed as parent compound remaining at 100 uM measured after 24 hrs by HPLC analysis (reference value: 93 to 97%); assay type: ADME, cell-free; details: read-out: Stability
# cathepsin K [10] = biological target: T2, cathepsin K; assay: Substrate activity at recombinant rat cathepsin K expressed in Escherichia coli assessed as compound cleavage at 100 uM after 20 hrs by HPLC analysis; assay type: ADME; details: read-out: Drug degradation; method in brief: as §2
# [11] = Stability in rat plasma assessed as parent compound remaining at 100 uM measured after 4 hrs by HPLC analysis (reference value: 49 to 86%); assay type: ADME, cell-free; details: read-out: Stability
# [12] = Stability in rat plasma assessed as parent compound remaining at 100 uM measured after 2 hrs by HPLC analysis (reference value: 49 to 86%); assay type: ADME, cell-free; details: read-out: Stability
# [13] = Stability in rat plasma assessed as parent compound remaining at 100 uM measured after 24 hrs by HPLC analysis (reference value: 49 to 86%); assay type: ADME, cell-free; details: read-out: Stability
# cathepsin K [14] = biological target: T1, cathepsin K; assay: Substrate activity at recombinant human cathepsin K expressed in Escherichia coli assessed as compound cleavage at 100 uM after 2 hrs by HPLC analysis; assay type: ADME; details: read-out: Drug degradation; method in brief: as §1
# [15] = Solubility of the compound in phosphate buffer at 2 mg/ml; assay type: physicochemical
# Method in brief: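 Conjugate tested for dissolution at the dosing concentration of 2 mg/mL in PBS alone, then in PBS formulations containing surfactants (PEG400, Tween, Cremaphor). Solutions were judged by visual clarity (homogeneous versus cloudy).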
# Bone [16] = assay: Half life in iv dosed Sprague-Dawley rat bone administered as single dose using radiolabeled compound; assay type: ADME, organism-based, Bone element; details: in vivo
# Method in brief: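 Female Sprague Dawley rats, about 13 weeks old on receipt, got a single tail-vein bolus of 5.0 mg/kg conjugate. The dose held 8.90 µCi [3H] and 1.77 µCi [14C] label, in 10% poloxamer 188 brought to pH 8.0 with NaHCO3 and diluted 1:1 with PBS. Groups of 3 were killed at 6 h and 1, 7, 14 and 28 days. Femurs were oxidized and counted, with skeleton taken as 8% of body weight, and label loss from bone gave half-times.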
# Plasma = assay: Drug metabolism in Sprague-Dawley rat plasma assessed as tritium label liberation in presence of bone powder; assay type: ADME, cell-free
# Method in brief: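 Tritiated conjugate was incubated in rat plasma at 37 °C. At fixed times up to 24 h the mixture was stirred with bovine bone powder to adsorb intact conjugate and any cleaved bisphosphonate. The supernatant was then scintillation counted as unbound, liberated tritium.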
# Bone [17] = assay: Drug uptake in Sprague-Dawley rat bone at 1 mg/kg, iv after 6 hrs; assay type: ADME, organism-based, Bone element; details: in vivo
# Bone [18] = assay: Drug uptake in Sprague-Dawley rat bone at 0.2 uci, iv administered as single dose using 14C-labeled compound after 4 hrs; assay type: ADME, organism-based, Bone element; details: in vivo
smiles,measurement,setting,value
CC(C)C[C@H](NC(=O)OCc1ccccc1)C(=O)N[C@@H](CCCNC(=N)N)C(=O)Nc1ccc(COC(=O)NCCCC(O)(P(=O)(O)O)P(=O)(O)O)cc1,"remaining at 1 h, 100 µM",[1],78%
same,"metabolised at 3 h, 100 µM",cathepsin K [2],79%
same,"metabolised at 1 h, 100 µM",cathepsin K [3],73%
same,"remaining at 4 h, 100 µM",[4],86%
same,"remaining at 2 h, 100 µM",[5],95%
same,"metabolised at 2 h, 100 µM",cathepsin K [6],80%
same,"remaining at 1 h, 100 µM",[7],97%
same,"metabolised at 1 h, 100 µM",cathepsin K [8],66%
same,"remaining at 24 h, 100 µM",[9],70%
same,"metabolised at 20 h, 100 µM",cathepsin K [10],95%
same,"remaining at 4 h, 100 µM",[11],64%
same,"remaining at 2 h, 100 µM",[12],78%
same,"remaining at 24 h, 100 µM",[13],59%
same,"metabolised at 2 h, 100 µM",cathepsin K [14],75%
CCOC(=O)CCCCCCN1C(=O)CC[C@@H]1/C=C/[C@@H](OC(=O)Cc1ccc(COC(=O)N[C@@H](CC(C)C)C(=O)N[C@@H](CCCNC(=N)N)C(=O)Nc2ccc(COC(=O)NCCCC(O)(P(=O)(O)O)P(=O)(O)O)cc2)cc1)C(F)(F)c1ccccc1,solubility,[15],Insoluble
CCCCC[C@@H](/C=C/[C@H]1[C@H](O)CC(=O)[C@@H]1C/C=C\CCCC(=O)O)OC(=O)CSCCCC(P(=O)(O)O)P(=O)(O)O,t1/2,Bone [16],96 to 120 h
same,Drug metabolism,Plasma,15%
same,Drug uptake,Bone [17],3.5%
N=C(N)NCCC[C@H](NC(=O)[C@@H]1CCCN1C(=O)OCc1ccccc1)C(=O)Nc1ccc(COC(=O)NCCCC(O)(P(=O)(O)O)P(=O)(O)O)cc1,"remaining at 1 h, 100 µM",[1],95%
same,"metabolised at 1 h, 100 µM",cathepsin K [3],5%
same,"remaining at 4 h, 100 µM",[4],77%
same,"remaining at 2 h, 100 µM",[5],78%
same,"metabolised at 2 h, 100 µM",cathepsin K [6],10%
same,"remaining at 1 h, 100 µM",[7],89%
same,"metabolised at 1 h, 100 µM",cathepsin K [8],90%
same,"remaining at 24 h, 100 µM",[9],69%
same,"metabolised at 20 h, 100 µM",cathepsin K [10],52%
same,"remaining at 4 h, 100 µM",[11],90%
same,"remaining at 2 h, 100 µM",[12],90%
same,"remaining at 24 h, 100 µM",[13],65%
same,"metabolised at 2 h, 100 µM",cathepsin K [14],98%
CCCCC[C@H](O)/C=C/[C@H]1[C@H](O)CC(=O)[C@@H]1C/C=C\CCCC(=O)NCCCC(O)(P(=O)(O)O)P(=O)(O)O,Drug uptake,Bone [18],15 %ID
